Tests used:
Type in all cases: cell-based
[1] = system: Hsp27 phosphorylation; experiment: Western blot of Hsp27 phosphorylation; conditions: SB203580 0.25-8 µM for 2 h, then EV-A71 MOI 10 for 6 h, RD cells (Fig 1A)
Outline: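 RD cells were pre-treated 2 h with test peptide or small-molecule test compound (0–8 µM), then infected with EV-A71 at MOI 10 for 6 h. Cells were lysed in NP-40 buffer, assayed by Bradford, and 20 μg protein was run on 12% SDS-PAGE/PVDF. Blots were probed with phospho-Ser15/78/82 Hsp27 antibodies and HRP secondaries (1 h) and read by chemiluminescence. Loading controls were GAPDH for the compound and β-actin for peptides; peptide blots were quantified by densitometry.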

[2] = system: Hsp27/hnRNP A1 relocalization; conditions: for redistribution of Hsp27 and hnRNP A1 in EV-A71-infected RD cells: peptide 25 μM for 2 h, then EV-A71 MOI 40 for 6 h (Fig 7C-E, S7C-E)
Outline: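 RD cells on coverslips were pretreated 2 h with the test compound, then infected with EV-A71 at MOI 40 for 6 h. Cells were fixed in 4% paraformaldehyde for 20 min, permeabilised in 0.5% Triton X-100 for 15 min and blocked in 5% BSA for 2 h. They were stained with anti-Hsp27/anti-hnRNP A1 and Alexa Fluor 488/594 secondaries, with DAPI or Hoechst nuclei, and imaged by confocal. M1 coefficient gave overlap with nuclear stain.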

[3] = system: Hsp27 nuclear translocation / hnRNP A1 cytosol translocation; experiment: Nuclear/cytosol fraction assay upon EV-A71 infection; conditions: 0, 2, 4, 8 µM for 2 h, then EV-A71 MOI 10 for 6 h, RD cells (Fig 1C)
Outline: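 RD cells were pretreated 2 h with the test compound (0–8 µM), then infected with EV-A71 at MOI 10 for 6 h. Cells were PBS-washed, scraped and pelleted. Cytoplasmic extract was taken on ice as the supernatant after 16,000 xg for 5 min. Nuclear extract was the supernatant after 16,000 xg for 10 min at 4°C. Both were analysed by western blot, with Lamin B1 as nuclear and GAPDH as cytosolic control.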

[4] = system: EV-A71; experiment: Viral RNA by RT-qPCR; conditions: HEK 293T cells, 8 μM SB203580 2 h before EV-A71 infection for 9 h (Fig 6C)
[5] = system: EV-A71; experiment: Virus titration; conditions: RD cells, peptide 25 μM for 2 h, EV-A71 MOI 0.1 for 24 h (Fig S8G)
Outline: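 RD cells were pretreated 2 h with the test peptide, then infected with EV-A71. Supernatants were serially diluted 10-fold and added in quintuplicate to RD cells seeded 24 h earlier. TCID50 was calculated by the Kärber method after 120 h of infection.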

[6] = system: RD cells; experiment: CCK-8 assay; conditions: peptide treatment for 2 days, CCK-8 (Fig S7B)
Outline: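 RD cells were seeded at 1 × 10^4/well and held 1 day at 5% CO2. They were then exposed to the test peptide for 2 days. CCK-8 reagent was added with medium and incubated 1 h at 37°C, and OD was read at 450 nm.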

[7] = system: EV-A71 VP1; experiment: EV-A71 VP1 protein level by western blot with densitometry; conditions: RD cells, peptide for 2 h, EV-A71 MOI 1 for 9 h (Fig S8E)
Outline: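 RD cells were pretreated 2 h with the test peptide, then infected with EV-A71 (SHZH98 strain). Lysis was in NP-40 buffer, with protein measured by Bradford assay. 20 μg protein was run on 12% SDS-PAGE and transferred to PVDF. HRP secondary antibodies were applied for 1 h, with chemiluminescent detection. VP1 bands were quantified by densitometry against the respective untreated control.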

Row | Compound | Hsp27 phosphorylation level at Ser15 and Ser82 [1] | nuclear Hsp27 level upon EV-A71 infection ([2]; 2 µM for 2 h, then EV-A71 MOI 40 for 6 h, RD cells (Fig 1B)) | nuclear relocation of Hsp27 upon EV-A71 infection ([2]; 4 µM for 2 h, then EV-A71 MOI 40 for 6 h, RD cells (Fig 1B)) | cytosol translocation of hnRNP A1 (nuclear/cytosol fraction) [3] | nuclear translocation of Hsp27 (nuclear/cytosol fraction) [3] | effect on viral RNA level in Hsp27 S78A- and Hsp27 S78D-expressing cells [4] | redistribution of Hsp27 and hnRNP A1 in EV-A71-infected RD cells [2] | effect on viral titre (in words) [5] | CC50 (in words) [6] | effect on VP1 level (in words) [7]
1 | C[S+]([O-])c1ccc(-c2nc(-c3ccncc3)c(-c3ccc(F)cc3)[nH]2)cc1 (stereo not drawn) [SB203580] | slightly decreased | markedly reduced nuclear Hsp27 level | further blocked to an invisible level | inhibited the cytosol translocation of hnRNP A1 in a dose-dependent manner | suppress the nuclear translocation of Hsp27 in a dose-dependent manner | no obvious effects | – | – | – | –
2 | RKKRRQRRR-AYSRAAAAQLSS [S78-3A] | – | – | – | – | – | – | partially suppressed | only mildly decreased | high CC50 | –
3 | RKKRRQRRR-YSREANQPKPSPKRESGEE [NC] | – | – | – | – | – | – | did not affect | – | high CC50 | no effect
